Measured values pooled from the literature.
Compare with care: the assays were run in different laboratories.
Target: Mitogen-activated protein kinase 13 (MAPK13, Homo sapiens, UniProt O15264)
One construct used (O15264 1-365): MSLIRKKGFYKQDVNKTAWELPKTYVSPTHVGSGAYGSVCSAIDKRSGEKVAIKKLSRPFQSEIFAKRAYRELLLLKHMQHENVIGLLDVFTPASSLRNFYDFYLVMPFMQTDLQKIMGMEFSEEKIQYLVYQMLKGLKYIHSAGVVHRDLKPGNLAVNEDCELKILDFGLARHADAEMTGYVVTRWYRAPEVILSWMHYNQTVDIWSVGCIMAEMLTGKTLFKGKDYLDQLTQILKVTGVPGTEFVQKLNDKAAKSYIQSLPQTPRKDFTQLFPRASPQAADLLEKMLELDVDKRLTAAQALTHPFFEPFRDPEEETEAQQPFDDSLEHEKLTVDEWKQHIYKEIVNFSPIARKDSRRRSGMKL

Structure (SMILES) | assay | setting | endpoint | value
O=C1NC(=O)c2cc(Nc3ccc(F)cc3)c(Nc3ccc(F)cc3)cc21 | cell-free assay | 0.5 µM | remaining signal | 99.4%
Oc1cccc(-c2nc(N3CCOCC3)c3oc4ncccc4c3n2)c1 | enzyme activity, inhibitor | 10 µM | remaining activity | 84%
CCOc1cc(-c2nncn2C)ccc1Nc1ncc2cc(C)nc(NCC(C)(C)C)c2n1 | enzyme activity, inhibitor, FRET | 1 µM | inhibition | < 15%
Cc1nc(C2CCN(C(=O)c3ccc(OC(F)(F)F)cc3N)CC2)c2ncc(N3CCN(C)CC3)cc2n1 | cell-free assay, competition with immobilised ligand | 1 µM | remaining binding | 100%
O=C(Nc1cnn(-c2csc(C(=O)NC3COC3)c2)c1)Nc1ccccc1Cl | enzyme activity, inhibitor | 5 µM | remaining activity | 122%
Cn1c2c(c3ccc(Cl)c(Cl)c31)C(C#N)C1(CCNCC1)NC2=O (racemic) | thermal stability, DSF | 10 µM | ΔTm | 0.5 °C
CCN(CC)CCNC(=O)c1c(C)[nH]c(/C=C2\C(=O)Nc3ccc(F)cc32)c1C | enzyme activity, inhibitor | 0.3 µM | inhibition | -17%
Nc1ncnc2occ(-c3ccc(NC(=O)Nc4cc(C(F)(F)F)ccc4F)cc3)c12 | cell-free assay, inhibitor | 20 µM | remaining signal | 0.4%
O=C(Nc1cnn(-c2csc(C(=O)NC3COC3)c2)c1)Nc1c(F)cccc1Cl | enzyme activity, inhibitor | 5 µM | remaining activity | 98.4%
Nc1nc(Nc2ccccc2)sc1C(=O)c1c(F)cccc1F | enzyme activity, inhibitor | 10 µM | remaining activity | 62%
Cc1cnc(NC2CCOCC2)nc1-n1cnc(C(=O)NC(CN)c2cc(F)cc(Cl)c2)c1 (centres unmarked) | enzyme activity, inhibitor, radiometric | 1 µM | remaining activity | 28%
Cn1c2c(Cl)c(Cl)ccc2c2cc[nH]c(=O)c21 | thermal stability, DSF | 10 µM | ΔTm | -0.4 °C
O=C(O)[C@@H]1[C@@H](Cn2nnc3ccccc3c2=O)CC[C@H]1C(=O)c1ccc(OCCC2CCOCC2)cc1 | cell-free assay, competition with immobilised ligand | 1 µM | remaining binding | 94%
CN1CC(Oc2cnc(C#N)cc2-c2ccn3nc(NC(=O)C4CC4)cc3c2)C1 | enzyme activity, inhibitor | 1 µM | inhibition | -1%
COc1cc(-c2cc(-c3ccc(N4CCNCC4)cc3)cnc2C)cc(OC)c1OC | enzyme activity, inhibitor | 1 µM | inhibition | 1%
Cc1nc(Cc2cccc(C(F)(F)F)c2)sc1-c1ccc(C(N)=O)nc1 | cell-free assay, competition with immobilised ligand | 1 µM | remaining binding | 99%
Cn1c2c(c3ccc(Cl)c(Cl)c31)C(C#N)C1(CCN(C(=O)OC(C)(C)C)CC1)NC2=O (racemic) | thermal stability, DSF | 10 µM | ΔTm | -0.1 °C
CNC(=O)c1ccc(Nc2ncc(C(F)(F)F)c(NCc3nccnc3N(C)S(C)(=O)=O)n2)cc1 | cell-free assay, competition with immobilised ligand | 0.1 µM | remaining binding | 91%

Structure (SMILES) | assay | setting | endpoint | value
CC(C)(C)c1nc2c(s1)c1nc(N)ncc1c1ccc(NS(=O)(=O)c3c(F)cccc3F)c(F)c12 | enzyme activity, inhibitor, radiometric | 1 µM | remaining activity | 91%
CNC(=O)c1cc(Oc2ccc(NC(=O)Nc3ccc(Cl)c(C(F)(F)F)c3)cc2)ccn1 | enzyme activity, inhibitor | 10 µM | inhibition | 56%
N#Cc1ccc(Nc2ccc3[nH]c(=O)[nH]c3c2)c(Cl)c1 | cell-free assay, competition with immobilised ligand | 1 µM | remaining binding | 100%
COc1cc(Cl)c(C(=O)N[C@@H](CN[C@H]2CC[C@@H](N)CC2)Cc2ccc(C#N)cc2)cc1-c1ccc(CN[C@H](C)c2ccc(C)cc2)o1 | enzyme activity, inhibitor | 1 µM | remaining activity | 101%
O=C(Nc1cccnn1)N1CCC(=Cc2cccc(Oc3ccc(C(F)(F)F)cn3)c2)CC1 | cell-free assay, competition with immobilised ligand | 1 µM | remaining binding | 86%
Cn1c2c(Cl)c(Cl)ccc2c2cc(N)[nH]c(=O)c21 | thermal stability, DSF | 10 µM | ΔTm | 0.5 °C
O=C(O)c1cc(-c2ccc(C3CCNCC3)cc2)c2ccc(-c3ccc(C(F)(F)F)cc3)cc2c1 | cell-free assay, competition with immobilised ligand | 1 µM | remaining binding | 97%
COc1cc(Nc2cnc(C#N)c(O[C@H](C)CN(C)C)n2)ncc1-c1cnn(C)c1 | enzyme activity, inhibitor, radiometric | 1 µM | remaining activity | 87%
COc1cc2ncnc(Nc3ccc(Oc4ccccc4)c(C)c3C)c2cc1OC | enzyme activity, inhibitor | 1 µM | inhibition | 2%
Cc1ccc(NC(=O)c2ccc(CN3CCN(C)CC3)cc2)cc1Nc1nc(-c2cccnc2)cs1 | cell-free assay | 0.5 µM | remaining signal | 101%
Cc1ccc(Nc2nccc(N(C)c3ccc4c(C)n(C)nc4c3)n2)cc1S(N)(=O)=O | enzyme activity, inhibitor | 10 µM | inhibition | 0%
Cn1c2c(c3ccc(Cl)c(Cl)c31)C(C#N)C1(CCOCC1)NC2=O (centres unmarked) | thermal stability, DSF | 10 µM | ΔTm | 0.4 °C
Cc1ccc(C(=O)Nc2ccc(CN3CCN(C)CC3)c(C(F)(F)F)c2)cc1C#Cc1cnc2cccnn12 | enzyme activity, inhibitor | 23.5 nM | remaining activity | 93%
CN(C)C1CCN(CC#Cc2nn(C3CCCC3)c3nc(NCc4ccccc4)ncc23)C1 (centres unmarked) | enzyme activity, inhibitor, FRET | 10 µM | inhibition | 2%
Cc1cc(NC(=O)c2cccc3cc(-c4cccc5[nH]nc(N)c45)ccc23)ccc1F | enzyme activity, inhibitor | 0.1 µM | activity vs control | 101%
Cc1nccc(COC(=O)N2C[C@@H]3[C@@H](CNC(=O)c4ccc5[nH]nnc5c4)[C@@H]3C2)n1 | cell-free assay, competition with immobilised ligand | 1 µM | remaining binding | 98%
CC/C(=N\NC(=O)NCc1cccc(O)c1)c1ccc(O)c(C)c1O | enzyme activity, inhibitor | 0.1 µM | inhibition | -2.6%
